Measurements reported in the EternaBench riboswitch data.

Test system: MS2 coat protein
Assay: apparent Kd, MS2 coat protein; higher = weaker binding; RNA-MaP array; FMN 200 µM where present
In short: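 The apparent Kd is the median of filtered binding-curve fits, one per cluster, to green signal normalised to red-channel RNA signal and control-cluster median Fmax. The clusters were on Illumina sequencing chips, and stalled E. coli RNA polymerase had transcribed the designs on them. Titration used SNAP-549-labelled MS2 coat protein from 0.7 or 1.5 nM, doubling to 3 µM, without and then with constant ligand, in 100 mM Tris-HCl pH 7.5, 80 mM KCl, 4 mM MgCl2, BSA, DTT, yeast tRNA and Tween-20.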

[1] = designed as: ON switch for flavin mononucleotide, no ligand
[2] = ligand present: flavin mononucleotide, designed as: ON switch for flavin mononucleotide
[3] = designed as: OFF switch for flavin mononucleotide, no ligand
[4] = ligand present: flavin mononucleotide, designed as: OFF switch for flavin mononucleotide

Sequence	apparent Kd [1]	apparent Kd [2]	apparent Kd [3]	apparent Kd [4]
UUAUGGUUCAAGAAGGAUGUAUUUGACUUGUACAUAGGAUAUUGUUAUAUUGUUAAUUAUUGUAACAUGAGGAUCACCCAUGUA	7.84 nM	7.77 nM	–	–
GGUUGACGACAAUUACAUGAGGAUCACCCAUGUUUUGGGAUGCAGGAUAUGUGGUAUAUUAAUUAACAGAAGGGCAAUAAUUUU	37.3 nM	39.3 nM	–	–
AAACCUAUAGGAUAUACAUGAGGAUCACCCAUGUUGCGAUUUUUUAGGUAACAGAUCCGUAGAAGGGUAGGUCA	–	–	36.4 nM	66.6 nM
AACUUACAUGAGGAUCACCCAUGUCAGGAUAUCGAAAUUGGCUCGCAAUUGCGAGCGACGAGAAGGGACGUUUU	–	–	17.3 nM	24.8 nM
CGAUAGGACAGAGGAUAUACGUGCUAGAGAUACUAGCAAAAUUACAACACAUGAGGAUCACCCAUGUAGAAGGCUGUCCUAUCG	–	–	5.04 nM	6.21 nM
AGAUAACAUGUAGGAUAUCGAGGCCUGAGGCCUCGAGAAGGACAUGAGGAUCACCCAUGUAGUUGUACUAUGGGAUCACGCACU	–	–	620 nM	186 nM
AAUAUAAGAGCUGGAAAUACUCAAACAUGAGGAUCACCCAUGUAGGAUAUCAGCACGAUAAGUGCUGAGAAGGACAUCCAGCUC	–	–	15 nM	15.4 nM
CUGCCGUAGGAGAAGGACGGCGGGUUAUUUUUUUACAUGAGGAUCACCCAUGUAGGAUAUCCUACGUCAGGCAACCUACUACAG	–	–	6.36 nM	9.54 nM
GUCAGCUCGUGAGGAUAUACAACACUGCUUCGGCAGUCUAUUAAGAUCACAUGAGGAUCACCCAUGUAGAAGGCACGAGCUGAU	–	–	14.9 nM	292 nM
CCCGGGUUUGUGAGGAUAUUGGGCCCGAAAGGGCCCGAGAAGGCACAUGAGGAUCACCCAUGUAAGGGCCCGGG	–	–	25.8 nM	26.4 nM
GACUGCCGAGGAUAUACAUGAGGAUCACCCAUGUGCUUCAGCAUUUUUUAAUGCAUGGGUAGAAGGCGGUAGUC	–	–	32.6 nM	68.5 nM
UUGAUAAGGAGAGGAUAUUGACAUGAGGAUCACCCAUGUACAUGGGAAUAUUUACUGAAUUCUUACGAGAAGGCUUACAUAUUU	–	–	124 nM	66.7 nM
AAAGAACAUGAGGAUCACCCAUGUGAGGAUAUGCGAAAACCGCUGGCGCACCAGACGGGCAGAAGGCAUAUGGU	–	–	75.6 nM	92.5 nM
GUAUUUUAAGUAAGGAUAUGCCUCUGGAAACGGAGGUAGAAGGUACAUGAGGAUCACCCAUGUUUCUCUUUUGG	–	–	16.3 nM	20.6 nM
GAGUAGAAGUUAGGAUAUUGGAUAGGGACGGAAUAAGAAGGAGCAAGACAUGAGGAUCACCCAUGUGUAGAAGAAGAGAUCCUC	–	–	448 nM	168 nM
GUCAGCUCGUGAGGAUAUACAUGUGCUGGAGACAGCACUAAAGUUUUCACAUGAGGAUCACCCAUGUAGAAGGCACGAGCUGAU	–	–	15.4 nM	36 nM
GUAGCUAGUACAGGAUAUUAGUGCGUGUAGUAUUGAGAAGGGUACAUGAGGAUCACCCAUGUGAUCAAUCACUGUUAAGGUUGC	–	–	221 nM	177 nM
AGCCUAGCAGGAUAUGCUCAAGAUUACAUGAGGAUCACCCAUGUGACUGGUUGUUGUCUUGCAGAAGGGCUAGGGA	–	–	20.6 nM	46.8 nM
UUGGACGUCGUAGGAAAUGUAGGAUAUUCCUACAUGAGGAUCACCCAUGUUGACAUGGAAGAAGGACAGAAGGACGAUGUCCAU	517 nM	11 nM	–	–
AGUUUCUUGUAAGGAUAUACUAGCGAUAAGCUAGUAGAAGGUACUGUCUAUUGUAUCACUAUUUUACAUGAGGAUCACCCAUGU	7.13 nM	6.2 nM	–	–
CCGACGUCAGGAUAUCUGAUGUCUAACUUCGGUUAGACAUCAGAGAAGGGACAUGAGGAUCACCCAUGUCGGAG	–	–	29 nM	52.8 nM
GUGUAGAGAGGAUAUACAUGAGGAUCACCCAUGUGAAUAAGAUAGAAUAAGAUAAAGUGUAGAAGGCUUAGUGU	–	–	33.5 nM	25.9 nM
GUGGUCAGACAUGAGGAUCACCCAUGUGGAAUAAAUAAGGAGAAGGAUAUGGAAUAUAGGAUAUACCAGAAGGUCUGGUUGGUG	79 nM	90.7 nM	–	–
